Structures are written as SMILES.

For data set [1], the species on record is Rattus norvegicus. The experiment in a line: Concentration required to reduce the specific binding of [3H]NPA by 50% to rat corpus striatum. The format is functional, organism-based. An outline of the steps:
(§1)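 Male rat (200-225 g) striatal homogenate, 2.5 mg wet weight per tube, in 15 mM Tris-HCl pH 7.5 with 1 mM EDTA and 0.01% ascorbic acid. [3H]NPA 0.50 nM final, 25 °C for 20 min. Nonspecific binding with 1 μM d-butaclamol. Displacer tested over 10⁻¹¹–10⁻⁵ M in triplicate. IC50 = 50% reduction of specific binding, mean ± SEM of three experiments.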

Data set [2] is filed under the species Rattus norvegicus. The data set is described as follows: Binding affinity to rat corpus striatum was determined using [3H]NPA as radioligand. The format is functional. An outline of the steps: as §1
The nature of data set [3]: Partition coefficient (logP). The format is physicochemical. The note with it: octanol/water. An outline of the steps:
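Log P measured in octanol-phosphate buffer at pH 7.4. Phases analysed by the same HPLC-electrochemical method. Mean ± SD, n = 6.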

Data set [4] deals with Rattus norvegicus. The experiment in a line: Effect on HVA metabolism was determined by measuring concentration of HVA at a time interval of 45 minutes after ip administration of 100 umol/kg of compound. The format is functional, organism-based. Put shortly: (§2)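 Female rats (180-200 g) given 100 μmol/kg ip in saline with 0.1% sodium metabisulfite, killed at 15 or 45 min. Striatum frozen on dry ice and kept at -80 °C. DA, DOPAC and HVA isolated on Sephadex G-10, then measured by reversed-phase C18 HPLC with amperometric detection. Control cerebellum used as blank. Not corrected for recovery (86-89%). Mean ± SEM.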

The subject of data set [5] is Rattus norvegicus. The experiment in a line: Effect on DA metabolism was determined by measuring concentration of DA at a time interval of 0 minutes after ip administration of 100 umol/kg of compound. The format is functional, organism-based.
Data set [6] deals with Rattus norvegicus. The data set is described as follows: Effect on 6,7-dihydroxy-3-chromanamine metabolism was determined by measuring concentration of 6,7-dihydroxy-3-chromanamine at a time interval of 15 min after ip administration of 100 umol/kg of compound. The format is functional, organism-based. An outline of the steps:
(§3)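 Female rats (180-200 g) given 100 μmol/kg ip in saline with 0.1% sodium metabisulfite. Killed at 15 or 45 min; striatum dissected, frozen on dry ice and kept at -80 °C. Drug level measured by HPLC with electrochemical detection, mobile phase 0.1 M phosphate-acetate pH 4.5, against a standard. Corrected for 78.8% recovery from spiked brain. Mean ± SEM, n = 8.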

Data set [7] concerns Rattus norvegicus. The data set is described as follows: Effect on HVA metabolism was determined by measuring concentration of HVA at a time interval of 0 minutes after ip administration of 100 umol/kg of compound. The format is functional, organism-based.
Data set [8] has as its system Rattus norvegicus. The experiment in a line: Effect on DA metabolism was determined by measuring concentration of DA at a time interval of 45 min after ip administration of 100 umol/kg of compound. The data set is classed as functional, organism-based. Put shortly:
as §2

Data set [9] has as its system Rattus norvegicus. The experiment in a line: Effect on DA metabolism was determined by measuring concentration of DA at a time interval of 15 minutes after ip administration of 100 umol/kg of compound. The data set is classed as functional, organism-based. An outline of the steps:
as §2

The subject of data set [10] is Rattus norvegicus. The experiment in a line: Effect on DOPAC metabolism was determined by measuring concentration of DOPAC at a time interval of 0 minutes after ip administration of 100 umol/kg of compound. The data set is classed as functional, organism-based.
Data set [11] has as its system Rattus norvegicus. The data set is described as follows: Effect on HVA metabolism was determined by measuring concentration of HVA at a time interval of 15 minutes after ip administration of 100 umol/kg of compound. The data set is classed as functional, organism-based. An outline of the steps:
as §2

For data set [12], the system named is Rattus norvegicus. The data set is described as follows: Effect on DOPAC metabolism was determined by measuring concentration of DOPAC at a time interval of 45 minutes after ip administration of 100 umol/kg of compound. The data set is classed as functional, organism-based. Put shortly: as §2
In data set [13] the test system is Rattus norvegicus. The experiment in a line: Effect on 6,7-dihydroxy-3-chromanamine metabolism was determined by measuring concentration of 6,7-dihydroxy-3-chromanamine at a time interval of 45 min after ip administration of 100 umol/kg of compound. The format is functional, organism-based. An outline of the steps: as §3
The test system of data set [14] is Rattus norvegicus. The experiment in a line: Effect on DOPAC metabolism was determined by measuring concentration of DOPAC at a time interval of 15 minutes after ip administration of 100 umol/kg of compound. The format is functional, organism-based. Put shortly:
as §2

In the data set listed under Rattus norvegicus [1], `CN1CCc2cccc3c2[C@H]1Cc1ccc(O)c(O)c1-3` [APOMORPHINE] yielded a concentration for half-maximal inhibition (IC50) of 22.6 nM. In the data set filed under Rattus norvegicus [2], the affinity corresponds to a Ki of 10.5 nM.

In the data set filed under Rattus norvegicus [1], `NC1CCc2cc(O)c(O)cc2C1` (centres undefined) had an IC50 of 24.5 nM. Further, the affinity in the data set listed under Rattus norvegicus [2] corresponds to a Ki of 12 nM. In addition, in data set [3], the lipophilicity (logP) is 1.88.

As for `NC1COc2cc(O)c(O)cc2C1` (centres undefined), the Concentration with Rattus norvegicus [4] was found to be 1.02 µg/g; with Rattus norvegicus [5], 9.87 µg/g; with Rattus norvegicus [6], 0.34 nM/g; in the data set with Rattus norvegicus [7], 0.91 µg/g; in the data set with Rattus norvegicus [8] it was 10.8 µg/g; in the data set with Rattus norvegicus [9] it was 10.5 µg/g. The Concentration is 1.05 µg/g with Rattus norvegicus [10]; 0.83 µg/g in the data set with Rattus norvegicus [11]; 1.02 µg/g with Rattus norvegicus [12]; 0.2 nM/g in the data set with Rattus norvegicus [13]; 0.97 µg/g in the data set with Rattus norvegicus [14]. Moreover, the concentration for half-maximal inhibition (IC50) in the data set filed under Rattus norvegicus [1] came out at 259 nM. The compound also had an inhibition constant (Ki) in the data set filed under Rattus norvegicus [2] of 144 nM. The compound further yielded a logP in data set [3] of 1.39.
